# Experimental data reported in paper PMC4388048 (Journal of medicinal chemistry, 2015).
# Columns and labels:
# [1] = Optical stability in serum; type: in vitro ADME, fetal bovine serum; settings: 100% FBS, pH 7.4, 37 °C, 24 h
# [2] = In vivo biodistribution and clearance by real-time NIR fluorescence imaging; settings: CD-1 mice, 10 nmol intravenously, imaging over 4 h
# How it was run: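 Male CD-1 mice (~25 g) were anesthetised with ketamine 100 mg/kg and xylazine 10 mg/kg i.p., then given 10 nmol of test fluorophore intravenously. Real-time FLARE imaging used 760 nm excitation at 11 mW/cm2 with white light (400–650 nm). Colour and NIR images were acquired together at up to 15 Hz. Resected organs were also imaged. Exposure and normalisation were held constant.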
# [3] = type: in vivo; settings: CD-1 mice, 10 nmol intravenously, 4 h postinjection, N = 5
# How it was run: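 Anesthetised male CD-1 mice (~25 g; ketamine/xylazine i.p.) received test fluorophore intravenously. After 4 h of imaging, urine was collected from the bladder. Urine volume and optical absorbance were measured to estimate the amount of injected dye excreted.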
# [4] = Optical properties in 100% FBS; type: physicochemical; settings: pH 7.4, 37 °C
# How it was run: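 Absorbance (200–1100 nm) and fluorescence (350–1000 nm) spectra were recorded for 1 µM test dye in 100% FBS, pH 7.4, using fibre-optic spectrometers. Excitation was 8 mW from a 655 or 765 nm laser diode, chosen by structure. Quantum yield was calibrated against oxazine 725 in ethylene glycol (QY 19%) and ICG in DMSO (QY 13%), with absorbance matched at 655 and 765 nm.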
Optical stability in serum [1],uptake in liver [2],Molecule,further results
increased stability,,"Mono(2-((E)-2-((E)-2-((4-(aminomethyl)phenyl)thio)-3-((E)-2-(3,3-dimethyl-5-sulfonato-1-(3-(trimethylammonio)propyl)indolin-2-ylidene)ethylidene)cyclohex-1-en-1-yl)vinyl)-3,3-dimethyl-1-(3-(trimethylammonio)propyl)-3H-indol-1-ium-5-sulfonate) Tribromide [compound 11]",
increased stability,weak uptake in liver,"Mono(2-((E)-2-((E)-2-((4-(carboxymethyl)phenyl)thio)-3-((E)-2-(3,3-dimethyl-5-sulfonato-1-(3-(trimethylammonio)propyl)indolin-2-ylidene)ethylidene)cyclohex-1-en-1-yl)vinyl)-3,3-dimethyl-1-(3-(trimethylammonio)propyl)-3H-indol-1-ium-5-sulfonate) Tribromide [compound 9]",
,,"CC1(C)C(/C=C/C=C/C=C/C=C2\N(CCCCS(=O)(=O)O)c3ccc4ccccc4c3C2(C)C)=[N+](CCCCS(=O)(=O)[O-])c2ccc3ccccc3c21 [ICG, indocyanine green]",Renal excretion amount in urine [3]: 3 % ID
,weak uptake in liver,"Br.Br.CC1(C)C(/C=C/C2=C(Sc3ccc(C(=O)O)cc3)C(=C/C=C3/N(CCC[N+](C)(C)C)c4ccc(S(=O)(=O)[O-])cc4C3(C)C)/CCC2)=[N+](CCC[N+](C)(C)C)c2ccc(S(=O)(=O)[O-])cc21.[Br-] [compound 8, Mono(2-((E)-2-((E)-2-((4-carboxyphenyl)thio)-3-((E)-2-(3,3-dimethyl-5-sulfonato-1-(3-(trimethylammonio)propyl)indolin-2-ylidene)ethylidene)cyclohex-1-en-1-yl)vinyl)-3,3-dimethyl-1-(3-(trimethylammonio)propyl)-3H-indol-1-ium-5-sulfonate) Tribromide]",
least stable,,"Br.Br.CC1(C)C(/C=C/C2=C(Oc3ccc(CCN)cc3)C(=C/C=C3/N(CCC[N+](C)(C)C)c4ccc(S(=O)(=O)[O-])cc4C3(C)C)/CCC2)=[N+](CCC[N+](C)(C)C)c2ccc(S(=O)(=O)[O-])cc21.[Br-] [compound 4, Mono(2-((E)-2-((E)-2-(4-(2-aminoethyl)phenoxy)-3-((E)-2-(3,3-dimethyl-5-sulfonato-1-(3-(trimethylammonio)propyl)-indolin-2-ylidene)ethylidene)cyclohex-1-en-1-yl)vinyl)-3,3-dimethyl-1-(3-(trimethylammonio)propyl)-3H-indol-1-ium-5-sulfonate) Tribromide]",molar extinction coefficient [4]: highest; quantum yield [4]: highest
